Values after ≈ are worked out from the molar mass of the structure shown. Values joined by “and” are separate entries in the source; they are usually repeats but may differ in a detail not shown here. Identical values can stand only once. Like-named read-outs stand apart in the source and are kept apart here.
Columns and labels:
[1] = LC-MS/MS Method 1; assay type: in vivo, rat; details: for concentration at 2 weeks: Conc sulfone, LOQ 1.5 ng/mL
Summary of the method: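 Rats received fipronil in diet at 5 or 10 mg/kg daily, for 14 days or one day. Urine was hydrolysed overnight at 37°C with β-glucuronidase/sulfatase in methanol/ammonium acetate pH 5.5. Urine (40 μL) was spiked with CUDA internal standard and centrifugally filtered at 20,000 g. Analysis used UPLC on C18 at 40°C with a water/acetonitrile 0.1% acetic acid gradient at 0.4 mL/min and […] ESI tandem MS.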

[2] = tested on: second instar larvae of S. frugiperda; assay: Insect bioassay, diet surface contamination method; assay type: in vivo; details: for mortality / insecticidal activity: 2nd instar larvae, doses as high as 100 μg/mL (24-fold higher than fipronil LC50)
[3] = target: α1β3γ2L GABAA receptors (Homo sapiens, UniProt P14867+P18507+P28472); assay type: cell-based; details: for EC50: 25 μM GABA, -80 mV
Chain of α1β3γ2L GABAA receptors (P14867 28-456): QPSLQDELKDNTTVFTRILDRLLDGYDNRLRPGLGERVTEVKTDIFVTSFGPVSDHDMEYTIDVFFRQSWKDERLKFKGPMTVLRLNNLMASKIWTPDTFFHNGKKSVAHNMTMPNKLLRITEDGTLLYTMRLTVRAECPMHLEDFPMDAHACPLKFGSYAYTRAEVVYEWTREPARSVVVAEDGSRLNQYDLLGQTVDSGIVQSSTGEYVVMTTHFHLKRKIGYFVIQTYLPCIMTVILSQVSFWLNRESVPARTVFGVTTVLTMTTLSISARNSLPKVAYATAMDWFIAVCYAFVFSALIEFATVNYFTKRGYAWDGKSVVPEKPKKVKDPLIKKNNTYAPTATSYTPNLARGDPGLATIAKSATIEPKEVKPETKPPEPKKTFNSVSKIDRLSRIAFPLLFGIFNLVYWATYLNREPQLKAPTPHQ
Chain of α1β3γ2L GABAA receptors (P28472 26-473): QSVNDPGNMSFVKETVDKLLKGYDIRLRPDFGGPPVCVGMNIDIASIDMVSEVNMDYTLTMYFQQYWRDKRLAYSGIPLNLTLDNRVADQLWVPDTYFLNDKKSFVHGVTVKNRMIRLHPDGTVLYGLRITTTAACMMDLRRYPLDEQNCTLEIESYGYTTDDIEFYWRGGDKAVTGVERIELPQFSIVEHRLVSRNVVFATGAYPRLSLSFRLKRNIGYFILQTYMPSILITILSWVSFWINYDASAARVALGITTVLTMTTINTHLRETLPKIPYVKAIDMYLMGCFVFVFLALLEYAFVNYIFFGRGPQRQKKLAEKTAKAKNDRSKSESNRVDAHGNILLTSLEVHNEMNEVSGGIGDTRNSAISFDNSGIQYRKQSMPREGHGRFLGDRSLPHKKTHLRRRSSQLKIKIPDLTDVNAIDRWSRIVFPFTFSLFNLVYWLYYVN
Chain of α1β3γ2L GABAA receptors (P18507 40-475): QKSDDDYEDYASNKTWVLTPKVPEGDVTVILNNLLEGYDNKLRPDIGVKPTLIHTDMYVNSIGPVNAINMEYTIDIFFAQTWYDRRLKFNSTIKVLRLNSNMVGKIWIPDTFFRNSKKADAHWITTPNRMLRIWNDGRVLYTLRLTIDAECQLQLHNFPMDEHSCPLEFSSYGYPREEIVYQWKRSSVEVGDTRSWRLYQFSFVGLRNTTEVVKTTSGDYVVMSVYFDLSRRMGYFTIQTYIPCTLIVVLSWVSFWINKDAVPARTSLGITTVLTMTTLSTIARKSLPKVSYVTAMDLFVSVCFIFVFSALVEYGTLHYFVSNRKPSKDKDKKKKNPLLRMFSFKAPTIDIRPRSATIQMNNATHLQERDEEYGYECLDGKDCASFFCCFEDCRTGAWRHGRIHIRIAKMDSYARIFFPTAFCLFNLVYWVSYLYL

[4] = tested on: polyclonal antibodies 2265; assay: Fipronil immunoassay cross-reactivity, serum 2265; assay type: binding; details: serum 2265, n=5; relative to fipronil
[5] = tested on: polyclonal antibodies 2268; assay: Fipronil immunoassay cross-reactivity, serum 2268; assay type: binding; details: serum 2268, n=4; relative to fipronil
[6] = urine of fipronil-treated rats; ref McMahen et al. 2015; cited from earlier work
[7] = in certain conditions; ref Gunasekara et al. 2007; cited from earlier work
[8] = tested on: mice; details: 4.5 mg/kg body weight (bw)/day for 13 weeks; ref Hamernik 1998; cited from earlier work
[9] = tested on: rats; details: in particular females; low doses (3.4 mg/kg bw); ref Hamernik 1998; cited from earlier work
[10] = tested on: dogs; details: diet, up to 3 mg/kg bw/day; ref Hamernik 1998; Woodward 2012; cited from earlier work
[11] = cited from earlier work; for recovery of radioactivity in the urine: rats, ref Powles et al. 1992
[12] = LC/MS/MS Method 2; assay type: in vivo; details: EPA group, this study; for Conc sulfone, LOQ 10 ng/mL: rat urine; for concentration at 2 weeks: rat, urine, oral, Conc sulfone, LOQ 10 ng/mL
Summary of the method: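 Urine came from fipronil-treated rats dosed at 5 or 10 mg/kg, single or repeated daily. Urine (100 μL) was precipitated with cold acetonitrile and centrifuged at 12,500 ×g for 8 min. Supernatant was mixed 1:1 with 10 mM ammonium acetate. HPLC used a C18 column at 30°C with 0.2 mM ammonium acetate methanol/acetonitrile phases, a 50–90% B gradient and flow of 0.4 rising to 0.75 mL/min, then MS/MS.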

[13] = inhibitory effective concentration (EC50) on GABA-induced Cl- currents, pre-application at least 3 min, mean ± S.D.

Structure (SMILES): N#Cc1nn(-c2c(Cl)cc(C(F)(F)F)cc2Cl)c(N)c1O [hydroxy-fipronil, 5-Amino-1-(2,6-dichloro-4-(trifluoromethyl)phenyl)-4-hydroxy-1H-pyrazole-3-carbonitrile]
- Conc FipOH, LOQ 0.4 ng/mL ([1]; rat urine, fipronil 5 mg/kg single, Method 1, listed as FipOH): 23 ng/mL and 24 ng/mL
- Conc FipOH, LOQ 0.4 ng/mL ([1]; rat urine, fipronil 10 mg/kg single, Method 1): 14 ng/mL
- difference in metabolite concentration, two weeks treatment vs single treatment ([1]; rat urine, same doses 5 or 10 mg/kg): 80 to 700 times
- concentration detected in the samples before and after enzymatic hydrolysis ([1]; rat urine, β-glucuronidase/sulfatase, table S4): did not change significantly
- concentration at 14 days ([1]; rat, urine, oral, 10 mg/kg, Conc FipOH, LOQ 0.4 ng/mL, rat urine, fipronil 10 mg/kg repeated (14 days), Method 1): 10200 ng/mL
- concentration in the urine ([1]; rats, single fipronil dose of 5 or 10 mg/kg): about 20 ng/mL
- mortality / insecticidal activity [2]: did not show any mortality
- activity on GABAA α1β3γ2L receptor currents (in words) [3]: did not have a significant inhibitory effect
- EC50 ([3]; inhibitory EC50 on GABA-induced Cl- currents): ~1000 nM
- EC50 [3, 13]: 1000 ± 341 nM
- fold higher concentrations to elicit similar current inhibition ([3]; relative to fipronil and fipronil desulfinyl imidate): ≤ 1000 fold
- Cross-reactivity (CR) [4]: 3.2%
- Cross-reactivity (CR) [5]: 0.7%

Structure (SMILES): N#Cc1nn(-c2c(Cl)cc(C(F)(F)F)cc2Cl)c(N)c1[S+]([O-])C(F)(F)F (stereo not drawn) [fipronil]
- LC50 ([2]; Spodoptera frugiperda): 4.1 µg/mL (≈ 9.38 µM)
- mortality at 100 µg/mL ([2]; Spodoptera frugiperda, 12 h): 100%
- mortality at 50 µg/mL ([2]; Spodoptera frugiperda, 48 h): 100%
- EC50 [3, 13]: 1.15 nM and 1.2 nM
- free fipronil in urine samples [6]: no detectable amount
- half-life (t1/2) in the environment [7]: over 100 days
- bodyweight gain [8]: reduced bodyweight gains
- liver weight [9]: significant increase in liver weight
- other signs of toxicity observed [10]: convulsions, head nodding and muscles twitching
- weight gain and neurological effects [10]: did not experience abnormal weight gain or severe neurological effects

Structure (SMILES): N#Cc1nn(-c2c(Cl)cc(C(F)(F)F)cc2Cl)c(N)c1[S+]([O-])C(F)(F)F (stereo not drawn) [^14C-fipronil]
- recovery of radioactivity in the urine ([11]; repeated dosing over 14 days): 14–16%
- recovery of radioactivity in the urine ([11]; single dose at 4 mg/kg): 5.6%
- recovery of radioactivity in the urine ([11]; single high dose (150 mg/kg)): 22–30%

Structure (SMILES): N#Cc1nn(-c2c(Cl)cc(C(F)(F)F)cc2Cl)c(N)c1S(=O)(=O)C(F)(F)F [fipronil sulfone]
- Conc sulfone, LOQ 1.5 ng/mL ([1]; rat urine, fipronil 5 mg/kg repeated, Method 1): 14 ng/mL
- Conc sulfone, LOQ 1.5 ng/mL ([1]; rat urine, fipronil 5 mg/kg repeated, Method 1, listed as sulfone): 17 ng/mL and 14 ng/mL
- detection in urine samples ([1]; rat urine, samples 42, 81 and 82): detected only in samples obtained from animals treated with fipronil repeatedly
- concentration at 2 weeks ([1]; rat, urine, oral, 5 mg/kg, rat urine, fipronil 5 mg/kg repeated, Method 1): 17 ng/mL
- concentration at 2 weeks ([1]; rat, urine, oral, 10 mg/kg, rat urine, fipronil 10 mg/kg repeated, Method 1): 19 ng/mL
- concentration in urine samples ([1]; rats treated with fipronil, over all dose groups (abstract)): around 20 ng/mL
- Conc sulfone, LOQ 10 ng/mL ([12]; fipronil 5 mg/kg repeated): 24 ng/mL
- Conc sulfone, LOQ 10 ng/mL ([12]; fipronil 5 mg/kg single): < 10 ng/mL
- Conc sulfone, LOQ 10 ng/mL ([12]; fipronil 10 mg/kg single): < 10 ng/mL
- concentration at 2 weeks ([12]; 5 mg/kg, fipronil 5 mg/kg repeated): 26 ng/mL
- concentration at 2 weeks ([12]; 10 mg/kg, fipronil 10 mg/kg repeated): 23 ng/mL
- share among urinary metabolites ([11]; deconjugated and original rat urine, ref Powles et al. (1992)): minor constituent

Structure (SMILES): COC(=N)c1cc(N)n(-c2c(Cl)cc(C(F)(F)F)cc2Cl)n1 [fipronil desulfinyl imidate, methyl 5-amino-1-(2,6-dichloro-4-(trifluoromethyl)phenyl)-1H-pyrazole-3-carbimidate]
- mortality / insecticidal activity [2]: did not show any mortality
- mortality / insecticidal activity ([2]; listed as imidate derivative): did not show any insecticidal activity
- activity on GABAA α1β3γ2L receptor currents (in words) [3]: approximately as potent to fipronil
- EC50 [3, 13]: 2.78 nM and 2.8 nM

From PMC5432128 (Environment international, 2017)
